Calls of active or inactive are those of the source. No cut-off for these calls is given here.
Columns and labels:
[1] = target: T1, Elongation factor 1-alpha 1 (Homo sapiens) (UniProt P68104); experiment: Binding affinity to recombinant human eEF1A1 expressed in HEK293 cells by ITC
T1 sequence (whole entry): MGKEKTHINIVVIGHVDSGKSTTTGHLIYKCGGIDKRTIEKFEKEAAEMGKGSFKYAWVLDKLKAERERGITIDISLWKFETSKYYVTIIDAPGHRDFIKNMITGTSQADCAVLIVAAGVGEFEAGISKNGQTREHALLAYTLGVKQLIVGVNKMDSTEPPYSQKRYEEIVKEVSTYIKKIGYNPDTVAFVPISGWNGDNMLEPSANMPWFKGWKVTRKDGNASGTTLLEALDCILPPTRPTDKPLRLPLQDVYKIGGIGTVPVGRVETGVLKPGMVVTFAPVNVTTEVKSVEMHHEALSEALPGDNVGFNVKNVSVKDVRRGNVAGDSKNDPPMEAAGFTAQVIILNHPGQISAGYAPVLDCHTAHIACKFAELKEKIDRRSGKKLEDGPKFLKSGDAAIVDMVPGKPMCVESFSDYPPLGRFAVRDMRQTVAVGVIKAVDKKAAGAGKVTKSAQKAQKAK
In short: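 Isothermal titration calorimetry recorded the heat changes on titrating ligand into eEF1A1. Binding enthalpy and association constant (Ka) were derived from the titration profiles.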

A549 [2] = experiment: Antiproliferative activity against human A549 cells after 72 hrs by MTT assay; type: functional, cell-based; settings: A549, 72 h
U2OS [3] = experiment: Antiproliferative activity against human U2OS cells after 72 hrs by MTT assay; type: functional, cell-based
CCRF-CEM [4] = experiment: Antiproliferative activity against human CCRF-CEM cells after 72 hrs by MTT assay; type: functional, cell-based
[5] = Antiproliferative activity against human CEM-DNR-bulk cells after 72 hrs by MTT assay; type: functional, cell-based
HCT-116 = experiment: Antiproliferative activity against human HCT116 cells after 72 hrs by MTT assay; type: functional, cell-based; settings: HCT-116, 72 h
K562 [6] = experiment: Antiproliferative activity against human K562 cells after 72 hrs by MTT assay; type: functional, cell-based; settings: K562, 72 h
K562 [7] = experiment: Antiproliferative activity against taxol resistant human K562 cells after 72 hrs by MTT assay; type: functional, cell-based; settings: K562, 72 h
BJ [8] = experiment: Antiproliferative activity against human BJ cells after 72 hrs by MTT assay; type: cell-based
K562 [9] = experiment: Antiproliferative activity against taxol resistant human K562 cells by MTT assay; type: functional, cell-based
CCRF-CEM [10] = experiment: Antiproliferative activity against human CCRF-CEM cells by MTT assay; type: functional, cell-based
[11] = Antiproliferative activity against human CEM-DNR-bulk cells by MTT assay; type: functional, cell-based
U2OS [12] = experiment: Antiproliferative activity against human U2OS cells by MTT assay; type: functional, cell-based
K562 [13] = experiment: Antiproliferative activity against human K562 cells by MTT assay; type: functional, cell-based
A549 [14] = experiment: Antiproliferative activity against human A549 cells by MTT assay; type: functional, cell-based
BJ [15] = experiment: Antiproliferative activity against human BJ cells by MTT assay; type: cell-based
[16] = target: T1, Elongation factor 1-alpha 1 (Homo sapiens); experiment: Binding affinity to eEF1A1 in human CCRF-CEM cells after 30 mins by HPLC-MS based SDS-PAGE analysis; type: cell-based
In short: (§1)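 Biotinylated 3-HQ ligands (one linked via the quinolinone benzene ring, one via the 2-phenyl ring) were immobilized on streptavidin magnetic beads and incubated with total protein lysate from CCRF-CEM cells. Bound proteins were released, resolved by SDS-PAGE, and identified by mass spectrometry.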

[17] = target: Pyruvate kinase PKM (Homo sapiens) (UniProt P14618); experiment: Binding affinity to PKM2 in human CCRF-CEM cells after 30 mins by HPLC-MS based SDS-PAGE analysis; type: cell-based; in short: as §1
[18] = target: Actin, cytoplasmic 1 (Homo sapiens) (UniProt P60709); experiment: Binding affinity to beta-actin in human CCRF-CEM cells after 30 mins by HPLC-MS based SDS-PAGE analysis; type: cell-based; in short: as §1
[19] = target: T1, Elongation factor 1-alpha 1 (Homo sapiens); experiment: Binding affinity to eEF1A1 in human CCRF-CEM cells after 30 mins by Western blot method; type: cell-based
[20] = target: Pyruvate kinase PKM (Homo sapiens) (UniProt P14618); experiment: Binding affinity to PKM2 in human CCRF-CEM cells after 30 mins by Western blot method; type: cell-based
[21] = target: Actin, cytoplasmic 1 (Homo sapiens) (UniProt P60709); experiment: Binding affinity to beta-actin in human CCRF-CEM cells after 30 mins by Western blot method; type: cell-based

Pyruvate kinase PKM (Homo sapiens), sequence (P14618 2-531 limits assumed): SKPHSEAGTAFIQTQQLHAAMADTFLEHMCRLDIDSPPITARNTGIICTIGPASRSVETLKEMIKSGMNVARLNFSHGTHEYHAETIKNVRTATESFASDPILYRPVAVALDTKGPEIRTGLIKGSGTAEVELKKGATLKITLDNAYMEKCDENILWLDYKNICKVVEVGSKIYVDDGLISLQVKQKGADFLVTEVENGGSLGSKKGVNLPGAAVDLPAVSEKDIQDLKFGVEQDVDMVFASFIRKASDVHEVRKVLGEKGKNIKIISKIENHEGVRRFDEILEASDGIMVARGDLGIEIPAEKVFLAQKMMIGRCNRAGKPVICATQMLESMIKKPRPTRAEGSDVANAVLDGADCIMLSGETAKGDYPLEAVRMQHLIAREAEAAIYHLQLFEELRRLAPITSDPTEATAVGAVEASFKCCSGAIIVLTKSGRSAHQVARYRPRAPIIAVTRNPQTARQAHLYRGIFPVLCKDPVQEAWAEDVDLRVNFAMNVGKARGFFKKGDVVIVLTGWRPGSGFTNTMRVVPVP

Ka [1] | IC50 (A549 [2]) | IC50 (U2OS [3]) | IC50 (CCRF-CEM [4]) | IC50 (HCT-116) | IC50 (K562 [6]) | IC50 (K562 [7]) | Structure (SMILES) | IC50 [5] | IC50 (BJ [8]) | further results
inactive | > 50 µM | 47 µM | 26.7 µM | 44.2 µM | 48 µM | 27.4 µM | O=c1c(O)c(-c2ccccc2)[nH]c2ccccc12 | 22.5 µM | > 50 µM | –
2.9 ×10⁶ /M | 9.96 µM | 26 µM | 3.34 µM | 4.46 µM | 7.1 µM | 6.41 µM | NC(=O)c1cc(-c2[nH]c3ccccc3c(=O)c2O)ccc1N1CCCCC1 | 21.4 µM | 48.9 µM | –
5.3 ×10⁶ /M | 1.89 µM | 0.56 µM | 1.73 µM | 0.64 µM | 2.39 µM | 32.7 µM | CCCCCNC(=O)c1ccc2c(=O)c(O)c(-c3ccc(N4CCCCC4)c(C(N)=O)c3)[nH]c2c1 | 8.03 µM | 10.2 µM | –
1.03 ×10⁷ /M | 50 µM | 50 µM | 49.6 µM | 50 µM | 50 µM | 50 µM | O=C(O)c1cc(-c2[nH]c3ccccc3c(=O)c2O)ccc1N1CCOCC1 | 50 µM | 50 µM | –
1.81 ×10⁷ /M | 3.77 µM | 0.58 µM | 1.73 µM | 1.01 µM | 8.3 µM | > 50 µM | NC(=O)c1cc(-c2[nH]c3cc(C(=O)NCc4ccccc4)ccc3c(=O)c2O)ccc1N1CCCCC1 | > 50 µM | > 50 µM | –
6.8 ×10⁶ /M | 44.4 µM | 50 µM | 16.2 µM | 30.6 µM | 50 µM | 50 µM | NC(=O)c1cc(-c2[nH]c3ccccc3c(=O)c2O)ccc1N1CCOCC1 | 50 µM | 50 µM | –
– | – | – | – | – | – | – | O=c1c(O)c(-c2ccc(N3CCCCC3)c([N+](=O)[O-])c2)[nH]c2ccccc12 | – | – | IC50 (K562 [9]): 2.02 µM; IC50 (CCRF-CEM [10]): 1.55 µM; IC50 [11]: 3 µM; IC50 (U2OS [12]): 7.51 µM; IC50 (K562 [13]): 0.75 µM; IC50 (A549 [14]): 1.62 µM; IC50 (BJ [15]): 9.83 µM
2.54 ×10⁶ /M | 50 µM | 50 µM | 49.6 µM | 50 µM | 50 µM | 50 µM | O=C(O)c1cc(-c2[nH]c3ccccc3c(=O)c2O)ccc1N1CCCCC1 | 50 µM | 50 µM | –
– | – | – | – | – | – | – | CCNc1ccc(-c2[nH]c3cc(C(=O)NCCOCCOC(=O)CCCC[C@@H]4SC[C@@H]5NC(=O)N[C@@H]54)ccc3c(=O)c2O)cc1[N+](=O)[O-] | – | – | Activity [16]: Active; Activity [17]: Active; Activity [18]: Active; Activity [19]: Active; Activity [20]: Active; Activity [21]: Active
– | – | – | – | – | – | – | CCNc1ccc(-c2[nH]c3ccccc3c(=O)c2O)cc1[N+](=O)[O-] | – | – | IC50 (K562 [9]): 1.96 µM; IC50 (CCRF-CEM [10]): 1.42 µM; IC50 [11]: 3.01 µM; IC50 (U2OS [12]): 9.98 µM; IC50 (K562 [13]): 0.66 µM; IC50 (A549 [14]): 0.94 µM; IC50 (BJ [15]): 9.39 µM
1.27 ×10⁷ /M | – | – | – | – | – | – | O=C(O)/C=C/c1nn(Cc2ccc(Cl)cc2Cl)c2cc(C(F)(F)F)ccc12 | – | – | –
– | – | – | – | – | – | – | O=C1N[C@H]2[C@H](CS[C@H]2CCCCC(=O)OCCOCCOCCOCCOCCOCCOCCOCCOCCOCCNc2ccc(-c3[nH]c4ccccc4c(=O)c3O)cc2[N+](=O)[O-])N1 | – | – | Activity [19]: inactive; Activity [20]: inactive; Activity [21]: inactive
– | – | – | – | – | – | – | CCN(CC)c1ccc(-c2[nH]c3ccccc3c(=O)c2O)cc1[N+](=O)[O-] | – | – | IC50 (K562 [9]): 2.71 µM; IC50 (CCRF-CEM [10]): 1.72 µM; IC50 [11]: 6.75 µM; IC50 (U2OS [12]): 8.57 µM; IC50 (K562 [13]): 0.75 µM; IC50 (A549 [14]): 1.89 µM; IC50 (BJ [15]): 9.73 µM

From ChEMBL document CHEMBL4020837, “Identification of Eukaryotic Translation Elongation Factor 1-α 1 Gamendazole-Binding Site for Binding of 3-Hydroxy-4(1 H)-quinolinones as Novel Ligands with Anticancer Activity” (J Med Chem, 2018)
